Results on 35 molecules are retold here after ChEMBL document CHEMBL1155547, “New aminopropandiol derivatives as orally available and short-acting calcium-sensing receptor antagonists” (Bioorg Med Chem Lett, 2010).

Activity calls are given as the source filed them.

Data set [1] deals with T1, Extracellular calcium-sensing receptor (Homo sapiens, UniProt P41180).
T1 sequence (P41180 whole entry): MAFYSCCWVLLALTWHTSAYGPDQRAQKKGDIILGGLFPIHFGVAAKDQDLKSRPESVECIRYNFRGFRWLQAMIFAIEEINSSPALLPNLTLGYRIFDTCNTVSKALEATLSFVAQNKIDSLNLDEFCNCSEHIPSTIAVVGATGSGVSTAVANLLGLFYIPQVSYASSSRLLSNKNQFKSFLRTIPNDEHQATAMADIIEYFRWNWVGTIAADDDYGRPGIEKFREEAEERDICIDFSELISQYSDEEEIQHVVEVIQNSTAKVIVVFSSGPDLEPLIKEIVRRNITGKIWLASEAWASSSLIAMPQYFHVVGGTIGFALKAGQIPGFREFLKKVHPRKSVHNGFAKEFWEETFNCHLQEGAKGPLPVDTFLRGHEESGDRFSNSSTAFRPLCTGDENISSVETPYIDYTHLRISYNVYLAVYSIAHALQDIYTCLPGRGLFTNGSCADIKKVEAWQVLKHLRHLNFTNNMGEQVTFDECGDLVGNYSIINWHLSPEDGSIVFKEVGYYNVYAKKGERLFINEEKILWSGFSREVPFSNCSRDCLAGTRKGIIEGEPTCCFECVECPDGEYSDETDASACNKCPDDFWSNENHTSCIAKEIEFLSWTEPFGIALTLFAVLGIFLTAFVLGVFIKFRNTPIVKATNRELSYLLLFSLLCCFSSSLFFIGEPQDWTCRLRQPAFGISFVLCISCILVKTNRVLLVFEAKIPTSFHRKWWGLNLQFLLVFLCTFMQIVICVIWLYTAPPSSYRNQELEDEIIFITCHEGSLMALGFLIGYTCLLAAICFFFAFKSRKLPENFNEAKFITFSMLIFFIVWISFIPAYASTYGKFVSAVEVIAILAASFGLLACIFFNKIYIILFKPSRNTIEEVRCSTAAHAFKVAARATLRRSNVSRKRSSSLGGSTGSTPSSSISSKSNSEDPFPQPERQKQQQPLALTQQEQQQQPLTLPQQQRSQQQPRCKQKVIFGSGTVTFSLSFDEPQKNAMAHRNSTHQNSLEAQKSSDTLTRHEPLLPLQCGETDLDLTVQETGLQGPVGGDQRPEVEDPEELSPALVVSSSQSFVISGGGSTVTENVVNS
Description: Antagonist activity at human CaSR expressed in rat PC12 cells transfected with zif promoter/luciferase by reporter gene assay. It is filed as functional, cell-based, PC-12. The method in brief:
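Human CaSR antagonism measured by luciferase reporter gene assay in PC12h cells transfected with zif promoter/luciferase and hCaSR plasmids. IC50 values are means of two or more experiments.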
On the technique in general: Reporter assays use an easily measured gene product as a stand-in for the process of interest.

The test system of data set [2] is Rattus norvegicus. Description: Increase of serum PTH (1-34) level in Sprague-Dawley rat at 100 mg/kg, po after 30 and 60 mins by ELISA relative to NPS 2143. It is filed as functional. The method in brief: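 Sprague–Dawley rats (n = 5) were dosed orally at 100 mg/kg. Serum PTH 1–34 rise over basal at 30 and 60 min was measured by rat PTH 1–34 ELISA. The rise was scored against a reference calcilytic given at 100 mg/kg po: ++ >80%, + 50–80%, N.E. <50% of the reference increase.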
Background: ELISA stands for enzyme-linked immunosorbent assay.

Data set [3] is described as follows: Cmax in rat at 10 mg/kg, po. The class given is ADME, organism-based. On the set-up: dose 10 mg/kg, route oral. The settings on record: in vivo.
For data set [4], the target named is Cytochrome P450 2D6 (Homo sapiens, UniProt P10635). Description: Inhibition of CYP2D6. It is filed as ADME.
For data set [5], the system named is Rattus norvegicus. The data set can be described thus: Increase of plasma PTH (1-84) level in Sprague-Dawley rat at 10 mg/kg, po after 30 mins by ELISA.
Data set [6] can be described thus: Bioavailability in rat at 10 mg/kg, po. It is filed as ADME, organism-based. The settings on record: in vivo.
Data set [7] relates to Rattus norvegicus. Description: Increase of plasma PTH (1-84) level in Sprague-Dawley rat at 10 mg/kg, po after 2 hrs by ELISA.
Data set [8] is described as follows: Half life in rat at 10 mg/kg, po. The class given is ADME, organism-based. Further details: dose 10 mg/kg, route oral. As to conditions: in vivo.
A short description of data set [9]: Tmax in rat at 10 mg/kg, po. The settings on record: in vivo. Further details: dose 10 mg/kg, route oral. It is filed as ADME, organism-based.
Data set [10] concerns Rattus norvegicus. Description: Increase of serum PTH (1-34) level in Sprague-Dawley rat at 100 mg/kg, po after 30 and 60 mins by ELISA. It is filed as functional. In short, it runs like this: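 Sprague–Dawley rats (n = 5) were dosed orally at 100 mg/kg. Endogenous PTH 1–34 was measured by rat PTH 1–34 ELISA. The value is the increase over basal level at 30 min and 60 min after dosing.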

Chain of Cytochrome P450 2D6 (P10635 whole entry): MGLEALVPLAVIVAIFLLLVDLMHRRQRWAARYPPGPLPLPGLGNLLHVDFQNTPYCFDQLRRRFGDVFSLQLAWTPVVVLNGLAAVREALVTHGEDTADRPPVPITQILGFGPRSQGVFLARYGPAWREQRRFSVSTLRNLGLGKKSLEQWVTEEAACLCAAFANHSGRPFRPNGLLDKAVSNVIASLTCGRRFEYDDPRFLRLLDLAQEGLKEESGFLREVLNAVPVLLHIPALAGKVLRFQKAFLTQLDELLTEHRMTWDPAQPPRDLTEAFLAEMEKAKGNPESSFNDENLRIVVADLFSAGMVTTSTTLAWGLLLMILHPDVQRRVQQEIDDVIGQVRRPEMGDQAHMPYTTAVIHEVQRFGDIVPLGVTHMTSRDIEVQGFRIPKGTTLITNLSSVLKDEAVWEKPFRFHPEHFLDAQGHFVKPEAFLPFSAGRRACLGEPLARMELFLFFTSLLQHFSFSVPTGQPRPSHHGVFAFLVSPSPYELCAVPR

As to `CC(C)(Cc1ccc2ccccc2c1)NC[C@@H](O)COC(c1ccccc1)C1CCCC1` (some centres not stated), the IC50 (in general, the midpoint of a concentration-inhibition curve) in data set [1] is 200 nM.

On to `CC(C)(Cc1ccc2ccccc2c1)NC[C@@H](O)COC(c1ccccc1)c1ccccc1`, for which the IC50 in data set [1] was 730 nM.

`Cc1ccc(C(C)OC[C@H](O)CNC(C)(C)Cc2ccc3ccccc3c2)cc1` (some centres not stated) showed an Activity in data set [2] below 50%. Besides, the concentration for half-maximal inhibition (IC50) in data set [1] amounted to 140 nM.

For the molecule `CCC(OC[C@H](O)CNC(C)(C)Cc1ccc2ccccc2c1)c1ccccc1` (some centres not stated), the IC50 in data set [1] is 92 nM.

In data set [2], `COc1ccccc1C(OC[C@H](O)CNC(C)(C)Cc1ccc2ccccc2c1)C1CC1` (some centres not stated) yielded an Activity above 80%.

Turning to `CCCCC(OC[C@H](O)CNC(C)(C)Cc1ccc2ccccc2c1)c1ccccc1` (some centres not stated), in data set [1], the IC50 worked out at 170 nM.

`CC(OC[C@H](O)CNC(C)(C)Cc1ccc2ccccc2c1)c1ccccc1C#N` (some centres not stated) gave an Activity in [2] of 50%. Also, the IC50 in data set [1] worked out at 160 nM.

As for `CC(C)(Cc1ccc2ccccc2c1)NC[C@@H](O)COC(c1ccccc1)C1CCCCC1` (some centres not stated), the IC50 in data set [1] amounted to 610 nM.

As to `Cc1ccccc1[C@H](OC[C@@H](O)CNC(C)(C)Cc1ccc2ccccc2c1)C1CC1`, in data set [1], the IC50 turned out to be 310 nM.

As for `Cc1ccccc1[C@H](OC[C@H](O)CNC(C)(C)Cc1ccc2ccccc2c1)C1CC1`, the highest level in data set [3] (Cmax) was 300 nM. The IC50 is 500 nM in data set [4] and 23 nM in [1]. The outcome in data set [5] was Active. The bioavailability (as a rule, dose-corrected exposure relative to a reference, in per cent) in data set [6] was 13%. In [7], the outcome was inactive. The half-life (usually the time needed for the level to fall by half in the phase considered) in [8] was 2 h. Also, the Tmax (usually the time from dosing to the highest level) in [9] was 1 h.

In data set [2], `Cc1ccccc1C(C)OC[C@H](O)CNC(C)(C)Cc1ccc2ccccc2c1` (some centres not stated) returned an Activity above 80%. Moreover, the IC50 in [1] turned out to be 200 nM.

`CC(OC[C@H](O)CNC(C)(C)Cc1ccc2ccccc2c1)c1ccccc1` (some centres not stated): the IC50 in data set [1] came out at 220 nM.

For the molecule `CC(COC[C@H](O)CNC(C)(C)Cc1ccc2ccccc2c1)c1ccccc1` (some centres not stated), the IC50 in data set [1] is 810 nM.

In turn, `Cc1cccc(C(C)OC[C@H](O)CNC(C)(C)Cc2ccc3ccccc3c2)c1` (some centres not stated) gave an Activity in [2] of 50%. In addition, in data set [1], the IC50 stood at 170 nM.

Turning to `Cc1ccccc1[C@@H](OC[C@@H](O)CNC(C)(C)Cc1ccc2ccccc2c1)C1CC1`, in [1], the IC50 is 760 nM.

In the case of `CC(CCOC[C@H](O)CNC(C)(C)Cc1ccc2ccccc2c1)c1ccccc1` (some centres not stated), the IC50 in data set [1] worked out at 300 nM.

Take `CC(C)(Cc1ccc2ccccc2c1)NC[C@@H](O)COc1cccc(Cl)c1C#N`: in data set [1], the IC50 is 26 nM. This molecule came in with an Activity in data set [10] of 10 pg/mL.

As for `C=CC(OC[C@H](O)CNC(C)(C)Cc1ccc2ccccc2c1)c1ccccc1` (some centres not stated), in data set [1], the IC50 is 210 nM.

Regarding `CC(C)(Cc1ccc2ccccc2c1)NC[C@@H](O)COC(C)(C)c1ccccc1`, the IC50 in data set [1] was 2240 nM.

For `CCCC(OC[C@H](O)CNC(C)(C)Cc1ccc2ccccc2c1)c1ccccc1` (some centres not stated), the IC50 in data set [1] came out at 150 nM.

Take `CC(OC[C@H](O)CNC(C)(C)Cc1ccc2ccccc2c1)c1ccccc1Cl` (some centres not stated): the Activity in data set [2] is listed as below 50%. Further, the IC50 in [1] came to 140 nM.

On to `CC(C)C(OC[C@H](O)CNC(C)(C)Cc1ccc2ccccc2c1)c1ccccc1` (some centres not stated), for which the IC50 in data set [1] turned out to be 200 nM.

Take `CC(C)(Cc1ccc2ccccc2c1)NC[C@@H](O)COC(=O)c1ccccc1`: the IC50 in [1] is above 30000 nM.

`Cc1ccccc1C(OC[C@H](O)CNC(C)(C)Cc1ccc2ccccc2c1)C1CC1` (some centres not stated): in [2], the Activity is above 80%. The IC50 in data set [1] came out at 37 nM.

Turning to `CC(C)(Cc1ccc2ccccc2c1)NC[C@@H](O)COC(c1ccccc1)C(C)(C)C` (some centres not stated), the IC50 in [1] came to 570 nM.

Consider `CC(OC[C@H](O)CNC(C)(C)Cc1ccc2ccccc2c1)c1ccc2ccccc2c1` (some centres not stated), for which the IC50 in data set [1] stood at 550 nM.

Take `CC(Cc1ccccc1)OC[C@H](O)CNC(C)(C)Cc1ccc2ccccc2c1` (some centres not stated): in data set [1], the IC50 is 440 nM.

Take `CC(OC[C@H](O)CNC(C)(C)Cc1ccc2ccccc2c1)c1cccc2ccccc12` (some centres not stated): the IC50 in [1] is 360 nM.

As for `COc1ccccc1C(C)OC[C@H](O)CNC(C)(C)Cc1ccc2ccccc2c1` (some centres not stated), the Activity in data set [2] is above 80%. The IC50 in data set [1] came out at 120 nM.

For `CC(C)(Cc1ccc2ccccc2c1)NC[C@@H](O)COC(c1ccccc1)C1CC1` (some centres not stated), in data set [1], the IC50 was found to be 70 nM.

In data set [2], `CC(OC[C@H](O)CNC(C)(C)Cc1ccc2ccccc2c1)c1ccccc1[N+](=O)[O-]` (some centres not stated) gave an Activity below 50%. The IC50 in data set [1] amounted to 540 nM.

On to `CC(OC[C@H](O)CNC(C)(C)Cc1ccc2ccccc2c1)c1cccc(Cl)c1` (some centres not stated), for which the Activity in data set [2] is below 50%. Further, in data set [1], the IC50 is 220 nM.

Turning to `CC(OC[C@H](O)CNC(C)(C)Cc1ccc2ccccc2c1)c1ccccn1` (some centres not stated), the IC50 in [1] is 420 nM.

As to `Cc1ccccc1[C@@H](OC[C@H](O)CNC(C)(C)Cc1ccc2ccccc2c1)C1CC1`, in [1], the IC50 worked out at 83 nM.

Turning to `CC(C)(Cc1ccc2ccccc2c1)NC[C@@H](O)COC(c1ccccc1)C1CCC1` (some centres not stated), the IC50 in [1] was determined as 74 nM.
